Where a SMILES comes first, the peptide text is derived from it. [ ]: non-standard residue; d: D form. Phe(4-CN) = N#Cc1ccc(C[C@H](N)C(=O)O)cc1
Experiment: not given
Conditions: melittin, Gly residue at the N-terminus; cited from earlier work

For melittin, the “N-terminal pKa of the amino group” value is listed as 7.85.

Experiment: not given
Conditions: value belongs to the α-helical peptide, not the tripeptide; cited from earlier work

In order of rising “N-terminal pKa value (pKaH) of an α-helical peptide with X at the N-terminus” value:
1. N#Cc1ccc(C[C@H](NC(=O)[C@@H](N)CC(N)=O)C(=O)NCC(N)=O)cc1 [N] (H-Asn-[Phe(4-CN)]-Gly-NH2)  7.07
2. N#Cc1ccc(C[C@H](NC(=O)[C@@H](N)CO)C(=O)NCC(N)=O)cc1 [S] (H-Ser-[Phe(4-CN)]-Gly-NH2)  7.63
3. CSCC[C@H](N)C(=O)N[C@@H](Cc1ccc(C#N)cc1)C(=O)NCC(N)=O [M, reference compound] (H-Met-[Phe(4-CN)]-Gly-NH2)  7.83
4. N#Cc1ccc(C[C@H](NC(=O)[C@@H](N)CCCCN)C(=O)NCC(N)=O)cc1 [K] (H-Lys-[Phe(4-CN)]-Gly-NH2)  8.12
5. CC(C)[C@H](N)C(=O)N[C@@H](Cc1ccc(C#N)cc1)C(=O)NCC(N)=O [V] (H-Val-[Phe(4-CN)]-Gly-NH2)  8.14
6. N#Cc1ccc(C[C@H](NC(=O)[C@@H](N)CC(=O)O)C(=O)NCC(N)=O)cc1 [D] (H-Asp-[Phe(4-CN)]-Gly-NH2)  8.25
7. C[C@H](N)C(=O)N[C@@H](Cc1ccc(C#N)cc1)C(=O)NCC(N)=O [A, reference compound] (H-Ala-[Phe(4-CN)]-Gly-NH2)  8.35
8. N#Cc1ccc(C[C@H](NC(=O)CN)C(=O)NCC(N)=O)cc1 [G, reference compound] (H-Gly-[Phe(4-CN)]-Gly-NH2)  8.51
9. N#Cc1ccc(C[C@H](NC(=O)[C@@H]2CCCN2)C(=O)NCC(N)=O)cc1 [P] (H-Pro-[Phe(4-CN)]-Gly-NH2)  8.85

Experiment: pH titration via PheCN fluorescence to determine N-terminal pKa
Assay type: physicochemical
Conditions: 20 μM peptide, pH 2-12, 25 °C, excitation 275 nm
Procedure, shortened: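 Peptides were HPLC-purified and mass-verified, and concentration was set optically from absorbance at 280 nm (ε 850 M−1 cm−1). Each pH was made by mixing peptide stocks in 25 mM H3PO4 and 25 mM NaOH, then read on a pH meter. Spectra were taken in a 1 cm cuvette at 1 nm resolution, 1 s/nm, with buffer background subtracted. Peak intensity was fitted to a two-state equation with linear acidic and basic baselines to give pKa (±0.1).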

For CC(=O)NCC(=O)N[C@@H](Cc1ccc(C#N)cc1)C(=O)NCC(N)=O [*GFCNG] (Ac-Gly-[Phe(4-CN)]-Gly-NH2), the “pH dependence of PheCN fluorescence intensity (acid-base titration transition)” value was “does not show such a transition”.

Reference: PMC4461448 (Analytical biochemistry, 2015)
